# Measurements published in ChEMBL document CHEMBL2046441, “Synthesis and SAR of 4-aminocyclopentapyrrolidines as N-type Ca²⁺ channel blockers with analgesic activity” (Bioorg Med Chem, 2012).
# Key:
# [1] = Inhibition of Voltage-dependent N-type calcium channel in human IMR32 cells by FLIPR based Ca(2+) flux assay; assay type: cell-based, IMR-32
# Procedure, shortened: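 IMR32 cells were plated at 120,000/well and grown 48 h at 37 °C, 5% CO₂. Cells were loaded with Calcium 4 dye in HBSS/1 mM HEPES pH 7.4 for 1.5 h at room temperature, with antagonists present for 1 h of loading.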
# [2] = Inhibition of L-type calcium channel in mouse ND7/23 cells by FLIPR based Ca(2+) flux assay; assay type: cell-based
# Procedure, shortened: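 ND7/23 cells were grown in DMEM with 10% heat-inactivated FBS and seeded at 5.0 × 10⁴ cells/well. After 24 h at 37 °C, 5% CO₂, cells were loaded with calcium dye in HBSS/20 mM HEPES pH 7.4 for 1.5 h at room temperature. Compounds were added for 3 min, then channels were activated with HBSS containing 50 mM KCl/2.5 mM CaCl₂.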
# [3] = system: Rattus norvegicus; test: Analgesic activity in ip dosed Sprague-Dawley rat acute inflammatory pain model assessed as reduction in carrageenan-induced thermal hypersensitivity of paw withdrawal latency dosed 30 mins before thermal hypersensitivity assessment; assay type: functional, organism-based
# Procedure, shortened: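 Male rats 200–350 g; 10% DMSO/PEG400 vehicle; doses 3, 10, 30 mg/kg ip, n = 6. Carrageenan is injected into the plantar surface of the right hind paw. After 2 h, a Hargreaves radiant heat stimulus is applied on 30 °C glass, with cut-off 20.48 s. Both paws are tested in 3 trials about 5 min apart. Latency is taken as the mean of the two shortest readings.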
# [4] = system: Rattus norvegicus; test: Analgesic activity in ip dosed Sprague-Dawley rat osteoarthritis pain model assessed as increase in maximum compressive grip force dosed 30 mins before grip force assessment; assay type: functional, organism-based
# Procedure, shortened: (§1)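 Male Sprague-Dawley rats (200–350 g) were tested at least 21 days after MIA injection. Dosing was 3, 10 or 30 mg/kg ip in 10% DMSO/PEG 400, 30 min before testing; n = 12 per group. Hindlimb grip force was measured twice ~2 min apart to get CFmax, normalised to body weight. Vehicle group set as 0%, age-matched naive group as 100%.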
# [5] = molecular target: Voltage-dependent N-type calcium channel subunit alpha-1B (Rattus norvegicus) (UniProt Q02294); settings: HEK293, 0.3 uM
# Chain of Voltage-dependent N-type calcium channel subunit alpha-1B (Rattus norvegicus) (Q02294 whole entry, looked up): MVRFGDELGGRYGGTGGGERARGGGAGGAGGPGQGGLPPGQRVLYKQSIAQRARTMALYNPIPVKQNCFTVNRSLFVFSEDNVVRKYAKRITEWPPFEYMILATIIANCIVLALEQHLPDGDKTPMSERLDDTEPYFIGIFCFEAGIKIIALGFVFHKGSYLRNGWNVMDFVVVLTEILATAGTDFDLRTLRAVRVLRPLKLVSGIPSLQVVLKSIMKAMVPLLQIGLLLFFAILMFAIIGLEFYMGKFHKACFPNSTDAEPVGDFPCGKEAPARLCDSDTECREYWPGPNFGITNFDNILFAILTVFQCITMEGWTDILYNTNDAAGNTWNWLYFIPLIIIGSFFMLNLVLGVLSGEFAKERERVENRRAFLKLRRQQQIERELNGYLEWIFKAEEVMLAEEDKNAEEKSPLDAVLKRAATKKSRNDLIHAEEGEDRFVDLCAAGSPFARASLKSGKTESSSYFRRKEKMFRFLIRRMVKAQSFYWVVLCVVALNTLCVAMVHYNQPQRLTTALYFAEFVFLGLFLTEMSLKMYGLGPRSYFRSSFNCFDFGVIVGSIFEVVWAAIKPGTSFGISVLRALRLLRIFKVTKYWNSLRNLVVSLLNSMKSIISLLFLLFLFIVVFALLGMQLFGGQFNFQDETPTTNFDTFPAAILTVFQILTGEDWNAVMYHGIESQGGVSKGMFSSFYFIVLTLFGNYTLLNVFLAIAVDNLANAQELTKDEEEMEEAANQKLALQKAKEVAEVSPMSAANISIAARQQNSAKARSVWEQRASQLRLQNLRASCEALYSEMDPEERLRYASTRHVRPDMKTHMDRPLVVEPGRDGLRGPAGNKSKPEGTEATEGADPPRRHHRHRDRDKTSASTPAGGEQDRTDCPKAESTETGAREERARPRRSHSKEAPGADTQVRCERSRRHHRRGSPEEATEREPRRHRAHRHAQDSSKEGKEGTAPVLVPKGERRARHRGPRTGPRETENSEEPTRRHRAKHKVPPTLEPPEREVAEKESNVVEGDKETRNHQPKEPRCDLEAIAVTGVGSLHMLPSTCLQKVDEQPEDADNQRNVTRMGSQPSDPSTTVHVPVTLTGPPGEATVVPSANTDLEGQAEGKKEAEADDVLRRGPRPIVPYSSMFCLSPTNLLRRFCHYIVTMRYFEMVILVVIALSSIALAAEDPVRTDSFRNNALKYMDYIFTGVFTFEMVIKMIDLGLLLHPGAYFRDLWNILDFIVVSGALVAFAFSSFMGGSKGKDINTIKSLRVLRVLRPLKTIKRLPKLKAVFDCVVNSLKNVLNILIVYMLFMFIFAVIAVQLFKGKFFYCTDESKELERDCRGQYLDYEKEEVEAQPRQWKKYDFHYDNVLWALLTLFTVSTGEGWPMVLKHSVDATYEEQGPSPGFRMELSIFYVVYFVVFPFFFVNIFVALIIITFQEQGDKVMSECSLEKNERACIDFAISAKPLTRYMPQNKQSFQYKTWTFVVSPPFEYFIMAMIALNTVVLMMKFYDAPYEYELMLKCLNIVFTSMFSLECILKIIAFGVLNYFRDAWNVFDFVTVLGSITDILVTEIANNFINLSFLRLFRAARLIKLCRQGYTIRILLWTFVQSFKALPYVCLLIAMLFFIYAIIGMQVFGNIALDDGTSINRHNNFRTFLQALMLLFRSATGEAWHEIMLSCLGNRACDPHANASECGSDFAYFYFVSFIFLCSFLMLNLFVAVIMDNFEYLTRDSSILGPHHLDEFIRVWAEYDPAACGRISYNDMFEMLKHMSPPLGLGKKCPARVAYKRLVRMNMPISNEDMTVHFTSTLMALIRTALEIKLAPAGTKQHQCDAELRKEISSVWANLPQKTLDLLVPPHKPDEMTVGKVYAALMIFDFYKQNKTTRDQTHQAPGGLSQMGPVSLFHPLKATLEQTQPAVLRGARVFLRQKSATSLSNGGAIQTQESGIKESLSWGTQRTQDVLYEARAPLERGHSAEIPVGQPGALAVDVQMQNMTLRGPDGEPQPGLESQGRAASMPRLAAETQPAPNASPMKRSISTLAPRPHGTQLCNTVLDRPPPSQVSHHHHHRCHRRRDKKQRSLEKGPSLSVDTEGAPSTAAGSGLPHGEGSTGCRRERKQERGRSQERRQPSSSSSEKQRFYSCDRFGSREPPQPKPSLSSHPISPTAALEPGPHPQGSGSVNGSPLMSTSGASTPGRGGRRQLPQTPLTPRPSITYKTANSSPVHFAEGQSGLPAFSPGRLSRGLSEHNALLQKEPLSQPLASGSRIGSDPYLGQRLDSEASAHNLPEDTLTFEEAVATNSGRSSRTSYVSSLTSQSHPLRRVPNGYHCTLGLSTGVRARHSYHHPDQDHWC
# [6] = molecular target: Voltage-dependent N-type calcium channel subunit alpha-1B (Rattus norvegicus) (UniProt Q02294); settings: HEK293, 0.3 uM; remark: listed apart in the source
# [7] = system: Rattus norvegicus; test: Analgesic activity in Sprague-Dawley rat acute inflammatory pain model assessed as inhibition of carrageenan-induced thermal hypersensitivity of paw withdrawal latency at 30 mg/kg, ip dosed 30 mins before thermal hypersensitivity assessment; assay type: functional; settings: route intraperitoneal
# Procedure, shortened: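 Male Sprague-Dawley rats (200–350 g) received 3, 10 or 30 mg/kg ip in 10% DMSO/PEG 400, n = 6. Dosing was 30 min before testing, and testing was 2 h after intraplantar carrageenan in the right hind paw. Hargreaves radiant heat on 30 °C glass, 4.50 amp, 20.48 s cutoff; each paw tested 3 times ~5 min apart. PWL is the mean of the two shortest latencies.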
# [8] = system: Rattus norvegicus; test: Analgesic activity in Sprague-Dawley rat osteoarthritis pain model assessed as increase in maximum compressive grip force at 30 mg/kg, ip dosed 30 mins before grip force assessment; assay type: functional; settings: route intraperitoneal; procedure, shortened: as §1
# [9] = system: Rattus norvegicus; test: Analgesic activity in Sprague-Dawley rat persistent pain model assessed as inhibition of flinching behavior at 30 mg/kg, ip dosed 30 mins before formalin challenge measured for 20 mins following formalin challenge; assay type: functional; settings: route intraperitoneal
# Procedure, shortened: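 Male Sprague-Dawley rats (200–350 g) were dosed ip in 10% DMSO/PEG 400 (3, 10, 30 mg/kg; n = 6) 30 min before formalin. They then received 50 µl of 5% formalin s.c. into the dorsal right hind paw. Flinches of the injected paw were counted 30–50 min after injection (phase II), sampling one 60 s period per 5 min interval.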
# [10] = system: Rattus norvegicus; test: Neurotoxicity in Sprague-Dawley rat assessed as induction of rotarod performance deficit at 3 to 30 mg/kg, ip and measured once animals were placed back on rotarod apparatus for 3 consecutive testing trials 30 mins following compound dosing; assay type: toxicity, organism-based; set-up: dose 3-30 mg/kg, route intraperitoneal; settings: in vivo, 0.5 h
# Procedure, shortened: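 Male rats first receive three training sessions on an accelerating rod, 0–20 rpm over 60 s. Dosing is 3, 10, 30 mg/kg ip in 10% DMSO/PEG400, n = 6 per group. There are 3 consecutive trials at 30 min post-dose, recording fall latency with a 60 s cut-off.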
# [11] = system: Rattus norvegicus; test: Cardiovascular toxicity in anesthetized Sprague-Dawley rat assessed as changes in mean arterial pressure at 10 mg/kg, iv by hemodynamic function study; assay type: organism-based, Artery; set-up: dose 10 mg/kg, route intravenous; settings: in vivo
# [12] = system: Rattus norvegicus; test: Cardiovascular toxicity in anesthetized Sprague-Dawley rat assessed as changes in heart rate at 10 mg/kg, iv by hemodynamic function study; assay type: organism-based; set-up: dose 10 mg/kg, route intravenous; settings: in vivo
# [13] = system: Rattus norvegicus; test: Cardiovascular toxicity in anesthetized Sprague-Dawley rat assessed as changes in dp/dt rate at 10 mg/kg, iv by hemodynamic function study; assay type: organism-based; set-up: dose 10 mg/kg, route intravenous; settings: in vivo
# [14] = Therapeutic index, ratio of cardiovascular effect in Sprague-Dawley rat at 10 mg/kg, iv to EC50 for analgesic activity in ip dosed Sprague-Dawley rat osteoarthritis pain model; assay type: organism-based; set-up: dose 10 mg/kg, route intravenous; settings: in vivo, read-out: TI
# [15] = molecular target: Voltage-gated L-type calcium channel (Rattus norvegicus, UniProt P22002+Q02485+P27732); test: Inhibition of L-type calcium channel in Sprague-Dawley rat aorta assessed as relaxation of Kcl-induced tissue contraction by aortic ring relaxation assay; assay type: tissue-based
# [16] = Aqueous solubility of the compound; assay type: physicochemical; settings: buffer
# [17] = Protein binding in plasma; assay type: ADME, cell-free; settings: read-out: PPB
# [18] = Stability in human liver microsomes assessed as compound remaining measured after 30 mins; assay type: ADME, Microsome; settings: read-out: Stability
# Procedure, shortened: (§2)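 Compound is incubated with human or rat liver microsomes, and percent parent remaining is measured after 30 min.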
# [19] = Stability in rat liver microsomes assessed as compound remaining measured after 30 mins; assay type: ADME, Microsome; settings: read-out: Stability; procedure, shortened: as §2
# [20] = Bioavailability in ip dosed Sprague-Dawley rat; assay type: ADME, organism-based; settings: in vivo
# [21] = molecular target: Voltage-dependent N-type calcium channel subunit alpha-1B (Rattus norvegicus, UniProt Q02294); test: Inhibition of rat Cav2.2 expressed in HEK293 cells under inactivating depolarizing conditions at holding potential of -80 to -95 mV and stepped to 0 mV once every 5 seconds by whole cell patch clamp assay
# Chain of Voltage-dependent N-type calcium channel subunit alpha-1B (Q02294 whole entry): as the sequence (Q02294 whole entry, looked up) above
# [22] = system: Rattus norvegicus; test: Analgesic activity in Sprague-Dawley rat persistent pain model assessed as inhibition of flinching behavior at 10 mg/kg, ip dosed 30 mins before formalin challenge measured for 20 mins following formalin challenge
# [23] = Homo sapiens, IMR-32, read-out: IC50
# [24] = Homo sapiens, IMR-32, read-out: pIC50 (converted)
SMILES,"IC50 [1, 23] [µM]","IC50 [1, 24] [µM]",IC50 ([2]; read-out: IC50) [µM],IC50 ([2]; read-out: pIC50 (converted)) [µM],further results
O=C(N[C@H]1CC[C@H]2CN(Cc3cccc(C(F)(F)F)c3)C[C@H]21)C(c1ccccc1)c1ccccc1 (racemic),0.67,0.661,6.3,6.31,
O=C(N[C@H]1CC[C@H]2CN(Cc3cccc(C(F)(F)F)c3)C[C@H]21)C1CCCCC1 (racemic),1.26,1.26,16.1,16.2,
O=C(N[C@H]1CC[C@H]2CN(Cc3ccccc3)C[C@H]21)C(C1CCCCC1)C1CCCCC1 (relative stereo),,,> 30,,"pIC50 ([1]; imr-32): 5.33; IC50 ([1]; imr-32, read-out: IC50): 4.67 µM"
O=C(N[C@H]1CC[C@H]2CN(Cc3ccccc3)C[C@H]21)C(C1CCCCC1)C1CCCCC1,,,,,"pIC50 ([1]; imr-32): 4.78; IC50 ([1]; imr-32, read-out: IC50): 16.5 µM"
O=C(N[C@@H]1CC[C@@H]2CN(Cc3cccc(C(F)(F)F)c3)C[C@@H]21)C(C1CCCCC1)C1CCCCC1,1.4,,> 30,,
O=C(N[C@H]1CC[C@H]2CN(Cc3cccc(C(F)(F)F)c3)C[C@H]21)C1CCCCCC1 (racemic),0.56,0.562,9.3,13.8,
CC(C)C(C(=O)N[C@@H]1CC[C@@H]2CN(Cc3ccccc3)C[C@@H]21)c1ccccc1 (mixture of isomers),1.46,1.48,7.21,7.24,
Cc1cccc(CN2C[C@@H]3CC[C@H](NC(=O)C(C4CCCCC4)C4CCCCC4)[C@@H]3C2)c1,0.86,0.851,22.3,22.4,
O=C(N[C@H]1CC[C@H]2CN(Cc3cccc(C(F)(F)F)c3)C[C@H]21)C(C1CCCCC1)C1CCCCC1 [listing 1 of 2 here],,,,,Activity [3]: Dose-dependent effect; Activity [4]: Dose-dependent effect; inhibition [5]: 49%; inhibition [6]: 77%
O=C(N[C@H]1CC[C@H]2CN(Cc3cccc(C(F)(F)F)c3)C[C@H]21)C(c1ccc(F)cc1)c1ccc(F)cc1 (relative stereo),0.64,0.646,7.1,7.08,
CCC(CC)C(=O)N[C@H]1CC[C@H]2CN(Cc3cccc(C(F)(F)F)c3)C[C@H]21 (racemic),2.07,2.09,19,19.1,
O=C(N[C@H]1CC[C@H]2CN(Cc3cccc(C(F)(F)F)c3)C[C@H]21)C(C1CCCCC1)C1CCCCC1 (relative stereo),,,> 30,,"pIC50 ([1]; imr-32): 5.97; IC50 ([1]; imr-32, read-out: IC50): 1.07 µM"
O=C(N[C@H]1CC[C@H]2CN(Cc3ccccc3)C[C@H]21)C(c1ccccc1)C1CCCC1 (relative stereo),0.92,0.933,5.15,5.13,
CC(C)C(C(=O)N[C@H]1CC[C@H]2CN(Cc3cccc(C(F)(F)F)c3)C[C@H]21)c1ccccc1 (mixture of isomers),0.36,0.355,5,5.01,
O=C(N[C@H]1CC[C@H]2CN(Cc3cccc(F)c3)C[C@H]21)C(C1CCCCC1)C1CCCCC1,0.99,0.977,> 30,,
CCCC(CCC)C(=O)N[C@H]1CC[C@H]2CN(Cc3cccc(C(F)(F)F)c3)C[C@H]21 (relative stereo),0.95,0.955,20.1,20.4,
O=C(N[C@H]1CC[C@H]2CN(Cc3ccccc3F)C[C@H]21)C(C1CCCCC1)C1CCCCC1,1.12,1.12,> 30,,
O=C(N[C@H]1CC[C@H]2CN(Cc3ccccc3C(F)(F)F)C[C@H]21)C(C1CCCCC1)C1CCCCC1,2.43,2.45,> 30,,
O=C(N[C@H]1CC[C@H]2CN(Cc3cccc(C(F)(F)F)c3)C[C@H]21)C(C1CCCCC1)C1CCCCC1 [listing 2 of 2 here],,0.468,,,"Emax at 30 mg/kg [7]: 67%; Emax at 30 mg/kg [8]: 87%; EC50 [4]: 2 µM; inhibition in vivo at 30 mg/kg [9]: 51%; Activity [10]: Non-toxic; Activity [11]: Non-toxic; Activity [12]: Non-toxic; Activity [13]: Non-toxic; selectivity ratio [14]: > 15; IC50 ([1]; imr-32, read-out: IC50): 0.46 µM; EC50 [15]: 46 µM; inhibition (INH) ([15]; rat): Dose-dependent effect; solubility [16]: < 3 µM; fraction unbound [17]: < 0.01; remaining at 0.5 h [18]: < 5%; remaining at 0.5 h [19]: < 5%; bioavailability [20]: 41%; IC50 [21]: 0.041 µM; inhibition in vivo at 10 mg/kg [22]: 51%"
O=C(N[C@H]1CC[C@H]2CN(Cc3cccc(C(F)(F)F)c3)C[C@H]21)C1CCCC1 (relative stereo),2.31,2.29,12.8,12.9,
O=C(N[C@@H]1CC[C@@H]2CN(Cc3ccccc3)C[C@@H]21)C(c1ccccc1)C1CCCCC1 (mixture of isomers),1.06,1.07,> 30,,
O=C(N[C@H]1CC[C@H]2CN(Cc3cccc(OC(F)(F)F)c3)C[C@H]21)C(C1CCCCC1)C1CCCCC1,0.51,0.417,> 30,,
O=C(N[C@H]1CC[C@H]2CN(Cc3ccccc3)C[C@H]21)C1(c2ccccc2)CCCCC1 (relative stereo),1.04,1.02,5.56,5.62,
O=C(N[C@H]1CC[C@H]2CN(Cc3ccc(F)cc3)C[C@H]21)C(C1CCCCC1)C1CCCCC1,0.74,0.741,22.9,22.9,
O=C(N[C@H]1CC[C@H]2CN(Cc3ccccc3)C[C@H]21)C1(c2ccccc2)CCCC1 (racemic),1.93,1.95,4.84,4.79,
